≈ marks a conversion by molar mass, not a printed value. Calls of active or inactive are those of the source. No cut-off for these calls is given here.
Key:
Escherichia coli = assay: Antibacterial activity against Escherichia coli 198 assessed as growth inhibition after 24 hrs; type: functional
How it was run: (§1)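 Twofold serial dilutions in nutrient broth. The minimum concentration inhibiting visible growth was read after 24 hr incubation at 37°.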

Staphylococcus [1] = assay: Antibacterial activity against penicillin-resistant Staphylococcus pyogenes assessed as growth inhibition after 24 hrs; type: functional
How it was run: (§2)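 Halving (twofold) serial dilutions of compound in nutrient broth, in vitro. Incubated 24 hr at 37°. Value reported is the lowest concentration that inhibited growth.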

Klebsiella aerogenes = assay: Antibacterial activity against Aerobacter aerogenes assessed as growth inhibition after 24 hrs; type: functional; how it was run: as §1
Klebsiella pneumoniae = assay: Antibacterial activity against Klebsiella pneumoniae assessed as growth inhibition after 24 hrs; type: functional; how it was run: as §1
Eimeria acervulina [2] = assay: Anticoccidal activity against Eimeria acervulina assessed as improved weight gain in chicken; type: functional, organism-based
How it was run: (§3)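 Chickens with experimental coccidiosis received compound orally in the diet at 0.05%, starting 1 day before infection. Efficacy was judged 6 days later from survival and weight gain.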

Serratia marcescens = assay: Antibacterial activity against Serratia marcescens assessed as growth inhibition after 24 hrs; type: functional; how it was run: as §1
Pseudomonas aeruginosa = assay: Antibacterial activity against Pseudomonas aeruginosa assessed as growth inhibition after 24 hrs; type: functional; how it was run: as §1
Proteus vulgaris = assay: Antibacterial activity against Proteus vulgaris assessed as growth inhibition after 24 hrs; type: functional; how it was run: as §1
[3] = (§4) Antibacterial activity against Salmonella pullorum assessed as growth inhibition after 24 hrs; type: functional, Salmonella enterica subsp. enterica serovar Pullorum; how it was run: as §1
Enterococcus faecalis = assay: Antibacterial activity against Streptococcus faecalis assessed as growth inhibition after 24 hrs; type: functional; how it was run: as §1
Staphylococcus [4] = assay: Antibacterial activity against penicillin-sensitive Staphylococcus pyogenes assessed as growth inhibition after 24 hrs; type: functional; how it was run: as §2
Eimeria tenella = assay: Anticoccidal activity against Eimeria tenella assessed as improved weight gain and mortality in chicken relative to noninfected control; type: functional, organism-based; how it was run: as §3
[5] = Antifungal activity against Trichophyton granulosum assessed as growth inhibition after 10 days at 28 degC; type: functional; settings: Trichophyton mentagrophytes var. granulosum
How it was run: (§5)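 Twofold serial dilutions in Sabouraud broth. The minimum inhibitory concentration was read after 10 days at 28°.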

Nannizzia gypsea = assay: Antifungal activity against Microsporum gypseum assessed as growth inhibition after 10 days at 28 degC; type: functional; how it was run: as §5
Candida albicans = assay: Antifungal activity against Candida albicans assessed as growth inhibition after 5 days at 37 degC; type: functional
How it was run: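 Twofold serial dilutions in Sabouraud broth. The minimum inhibitory concentration was read after 5 days at 37°.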

Eimeria acervulina [6] = assay: Anticoccidal activity against Eimeria acervulina assessed as improved weight gain and mortality in chicken relative to noninfected control; type: functional, organism-based; how it was run: as §3
[7] = system: Salmonella enterica subsp. enterica serovar Pullorum; assay: as §4; type: functional; how it was run: as §1
[8] = Escherichia coli, 198, 24 h, read-out: MIC
[9] = Staphylococcus, 24 h, read-out: MIC
[10] = Klebsiella aerogenes, 24 h, read-out: MIC
[11] = Klebsiella pneumoniae, 24 h, read-out: MIC
[12] = Serratia marcescens, 24 h, read-out: MIC
[13] = Pseudomonas aeruginosa, 24 h, read-out: MIC
[14] = Proteus vulgaris, 24 h, read-out: MIC
[15] = Salmonella enterica, 24 h, read-out: MIC
[16] = Enterococcus faecalis, 24 h, read-out: MIC
[17] = Nannizzia gypsea, 240 h, read-out: MIC
[18] = Candida albicans, 120 h, read-out: MIC

SMILES	MIC (Escherichia coli; [8]) [µg/mL]	MIC (Staphylococcus [1]; [9]) [µg/mL]	MIC (Klebsiella aerogenes; [10]) [µg/mL]	MIC (Klebsiella pneumoniae; [11]) [µg/mL]	MIC (Serratia marcescens; [12]) [µg/mL]	MIC (Pseudomonas aeruginosa; [13]) [µg/mL]	MIC (Proteus vulgaris; [14]) [µg/mL]	MIC [3, 15] [µg/mL]	MIC (Enterococcus faecalis; [16]) [µg/mL]	MIC (Staphylococcus [4]; [9]) [µg/mL]	Activity (Eimeria tenella)	MIC [5]	MIC (Candida albicans)	MIC (Escherichia coli)	Activity (Eimeria acervulina [6])	MIC (Staphylococcus [1])	MIC (Nannizzia gypsea)	MIC (Klebsiella aerogenes)	MIC (Klebsiella pneumoniae)	MIC (Serratia marcescens)	also measured
CNC1CC(=O)C(C)(c2ccc(-c3ccccc3)cc2)OC1OC (stereo not drawn)	0.8 (≈ 2.46 µM)	0.8 (≈ 2.46 µM)	0.8 (≈ 2.46 µM)	0.8 (≈ 2.46 µM)	0.8 (≈ 2.46 µM)	0.8 (≈ 2.46 µM)	0.8 (≈ 2.46 µM)	0.8 (≈ 2.46 µM)	0.8 (≈ 2.46 µM)	0.8 (≈ 2.46 µM)	Active	–	–	–	–	–	–	–	–	–	Activity (Eimeria acervulina [2]): inactive
COC1C=CC(=O)C(C)(c2ccc(-c3ccccc3)cc2)O1 (stereo in doubt; 1a) [listing 1 of 2 here]	–	–	–	–	–	–	–	–	–	–	Active	1 µg/mL (≈ 3.4 µM)	–	–	–	–	–	–	–	–	–
COC1OC(C)(c2ccc(-c3ccccc3)cc2)C(=O)CC1N1CCOCC1 (stereo not drawn)	3.2 (≈ 8.39 µM)	3.2 (≈ 8.39 µM)	3.2 (≈ 8.39 µM)	3.2 (≈ 8.39 µM)	3.2 (≈ 8.39 µM)	3.2 (≈ 8.39 µM)	3.2 (≈ 8.39 µM)	3.2 (≈ 8.39 µM)	3.2 (≈ 8.39 µM)	3.2 (≈ 8.39 µM)	Active	16 µg/mL (≈ 41.9 µM)	inactive	–	–	–	–	–	–	–	MIC (Nannizzia gypsea; [17]): 3.2 µg/mL (≈ 8.39 µM); Activity (Eimeria acervulina [2]): inactive
COC1OC(C)(c2ccc(-c3ccccc3)cc2)C(=O)CC1N(C)C (stereo in doubt; 2a) [listing 1 of 2 here]	3.2 (≈ 9.43 µM)	3.2 (≈ 9.43 µM)	3.2 (≈ 9.43 µM)	3.2 (≈ 9.43 µM)	3.2 (≈ 9.43 µM)	3.2 (≈ 9.43 µM)	3.2 (≈ 9.43 µM)	3.2 (≈ 9.43 µM)	3.2 (≈ 9.43 µM)	3.2 (≈ 9.43 µM)	–	–	–	–	–	–	–	–	–	–	MIC (Nannizzia gypsea; [17]): 4 µg/mL (≈ 11.8 µM); MIC (Candida albicans; [18]): 16 µg/mL (≈ 47.1 µM)
COC1OC(C)(c2ccc(-c3ccccc3)cc2)C(O)CC1N(C)C (stereo in doubt; 3a)	–	–	–	–	–	–	–	–	–	–	Active	inactive	inactive	inactive	Active	inactive	inactive	inactive	inactive	inactive	MIC (Pseudomonas aeruginosa): inactive; MIC (Proteus vulgaris): inactive; MIC [7]: inactive; MIC (Enterococcus faecalis): inactive; MIC (Staphylococcus [4]): inactive
COC1OC(C)(c2ccc(-c3ccccc3)cc2)C(=O)CC1N(C)C (single isomer, unassigned; isomer 1) [listing 1 of 2 here]	–	–	–	–	–	–	–	–	–	–	–	–	16 µg/mL (≈ 47.1 µM)	6.2 µg/mL (≈ 18.3 µM)	–	6.2 µg/mL (≈ 18.3 µM)	8 µg/mL (≈ 23.6 µM)	6.2 µg/mL (≈ 18.3 µM)	6.2 µg/mL (≈ 18.3 µM)	6.2 µg/mL (≈ 18.3 µM)	MIC (Pseudomonas aeruginosa): 6.2 µg/mL (≈ 18.3 µM); MIC (Proteus vulgaris): 6.2 µg/mL (≈ 18.3 µM); MIC [3]: 6.2 µg/mL (≈ 18.3 µM); MIC (Enterococcus faecalis): 6.2 µg/mL (≈ 18.3 µM); MIC (Staphylococcus [4]): 6.2 µg/mL (≈ 18.3 µM)
COC1OC(C)(c2ccc(-c3ccccc3)cc2)C(O)CC1N1CCN(C)CC1 (stereo not drawn)	–	–	–	–	–	–	–	–	–	–	Active	inactive	inactive	inactive	–	inactive	inactive	inactive	inactive	inactive	Activity (Eimeria acervulina [2]): inactive; MIC (Pseudomonas aeruginosa): inactive; MIC (Proteus vulgaris): inactive; MIC [7]: inactive; MIC (Enterococcus faecalis): inactive; MIC (Staphylococcus [4]): inactive
CN(C)C(=O)OC1C=CC(=O)C(C)(c2ccc(-c3ccccc3)cc2)O1 (stereo not drawn)	6.2 (≈ 17.6 µM)	6.2 (≈ 17.6 µM)	6.2 (≈ 17.6 µM)	6.2 (≈ 17.6 µM)	6.2 (≈ 17.6 µM)	6.2 (≈ 17.6 µM)	6.2 (≈ 17.6 µM)	6.2 (≈ 17.6 µM)	6.2 (≈ 17.6 µM)	6.2 (≈ 17.6 µM)	Active	6.2 µg/mL (≈ 17.6 µM)	–	–	Active	–	–	–	–	–	MIC (Nannizzia gypsea; [17]): 8 µg/mL (≈ 22.8 µM); MIC (Candida albicans; [18]): 50 µg/mL (≈ 142 µM)
COC1C=CC(=O)C(C)(c2ccc(-c3ccccc3)cc2)O1 (single isomer, unassigned; isomer 1)	–	–	–	–	–	–	–	–	–	–	–	–	16 µg/mL (≈ 54.4 µM)	6.2 µg/mL (≈ 21.1 µM)	–	6.2 µg/mL (≈ 21.1 µM)	2 µg/mL (≈ 6.79 µM)	6.2 µg/mL (≈ 21.1 µM)	6.2 µg/mL (≈ 21.1 µM)	6.2 µg/mL (≈ 21.1 µM)	MIC (Pseudomonas aeruginosa): 6.2 µg/mL (≈ 21.1 µM); MIC (Proteus vulgaris): 6.2 µg/mL (≈ 21.1 µM); MIC [3]: 6.2 µg/mL (≈ 21.1 µM); MIC (Enterococcus faecalis): 6.2 µg/mL (≈ 21.1 µM); MIC (Staphylococcus [4]): 6.2 µg/mL (≈ 21.1 µM)
COC1OC(C)(c2ccc(-c3ccccc3)cc2)C(O)CC1N(C)C (single isomer, unassigned; isomer 1)	–	–	–	–	–	–	–	–	–	–	Active	inactive	inactive	inactive	Active	inactive	inactive	inactive	inactive	inactive	MIC (Pseudomonas aeruginosa): inactive; MIC (Proteus vulgaris): inactive; MIC [7]: inactive; MIC (Enterococcus faecalis): inactive; MIC (Staphylococcus [4]): inactive
COC1OC(C)(c2ccc(-c3ccccc3)cc2)C(=O)CC1N(C)C (single isomer, unassigned; isomer 1) [listing 2 of 2 here]	–	–	–	–	–	–	–	–	–	–	Active	8 µg/mL (≈ 23.6 µM)	–	–	Active	–	–	–	–	–	–
COC1OC(C)(c2ccc(-c3ccccc3)cc2)C(=O)CC1N(C)C (stereo in doubt; 2a) [listing 2 of 2 here]	–	–	–	–	–	–	–	–	–	–	Active	8 µg/mL (≈ 23.6 µM)	–	–	Active	–	–	–	–	–	–
COC1C=CC(=O)C(C)(c2ccc(-c3ccccc3)cc2)O1 (stereo in doubt; 1a) [listing 2 of 2 here]	6.2 (≈ 21.1 µM)	6.2 (≈ 21.1 µM)	6.2 (≈ 21.1 µM)	6.2 (≈ 21.1 µM)	6.2 (≈ 21.1 µM)	6.2 (≈ 21.1 µM)	6.2 (≈ 21.1 µM)	6.2 (≈ 21.1 µM)	6.2 (≈ 21.1 µM)	6.2 (≈ 21.1 µM)	–	–	–	–	–	–	–	–	–	–	MIC (Nannizzia gypsea; [17]): 2 µg/mL (≈ 6.79 µM); MIC (Candida albicans; [18]): 32 µg/mL (≈ 109 µM)
